Measurements pooled from the literature.
Protocols differ between the studies behind these lines.
Target: 5-hydroxytryptamine receptor 2B (HTR2B, Homo sapiens, UniProt P41595)

Structure (SMILES)	test	conditions	measurement	value
CCOc1ccccc1NC(=O)c1ccccc1NS(=O)(=O)C1CC1	ligand displacement, radioligand	10 µM	inhibition	63%
Clc1ccc2c(C3CCN(CCc4c[nH]c5ccccc45)CC3)c[nH]c2c1	ligand displacement, radioligand	10 µM	inhibition	100%
Nc1ncc(-c2nc(N3CCOCC3)nc(N3CCOCC3)n2)c(C(F)F)n1	cell-free assay, radioligand	10 µM	remaining signal	94.1%
Cn1cncc1[C@@](O)(COc1ccc(C#N)cc1-c1ccc(OC(F)(F)F)cc1)c1ccc(C#N)cc1	ligand displacement	10 µM	inhibition	18.6%
c1ccc(C(NCCNC(c2ccccc2)c2ccccc2)c2ccccc2)cc1	ligand displacement	10 µM	inhibition	79%
CCN(CC)CCCC[C@H](NC(=O)[C@H](CC(C)C)NC(=O)[C@H](C)NC(=O)[C@H](Cc1ccccc1)NC(=O)c1ccc(C(C)(C)C)cc1)C(=O)N[C@@H](CO)C(=O)OC	ligand displacement, radioligand	10 µM	inhibition	7%
N#CC1(c2ccccn2)CCN(Cc2cc(C(=O)O)c(=O)n3ccccc23)CC1	ligand displacement	10 µM	inhibition	3.23%
CC(Cc1ccccc1)NCCn1cnc2c1c(=O)n(C)c(=O)n2C (centres unmarked)	ligand displacement, radioligand	10 µM	inhibition	23%
COCCN(CCOC)C(=O)[C@@]12C[C@@H]1[C@@H](n1cnc3c(N)nc(Cl)nc31)[C@H](O)[C@@H]2O	ligand displacement, radioligand	10 µM	inhibition	36%
COc1cc2c3c(c1OC)-c1cc4c(cc1CC3N(C)CC2)OCO4 (racemic)	ligand displacement, radioligand	10 µM	inhibition	92.8%
CC(C)N1CCC[C@H]1CNC(=O)c1cn(C2CCCC2)c(=O)c2c1c1ccccc1n2C	ligand displacement, radioligand	10 µM	inhibition	41%
CCC(N)Cc1cc(OC)c(COC)cc1OC (centres unmarked)	G protein activation, agonist, BRET		Emax	43%
C[C@H](C(=O)N[C@H]1COc2ccccc2[C@@H]1S(C)(=O)=O)c1ccc(F)cc1	ligand displacement	10 µM	inhibition	-9%
COCc1c(-c2cc3cc(C)cc(OC)c3s2)c2c(N)ncnn2c1CN1CCNC(=O)C1	ligand displacement, radioligand	10 µM	inhibition	84%
